Laboratory results taken from ChEMBL document CHEMBL1143019, “Hybrid molecules of estrone: new compounds with potential antibacterial, antifungal, and antiproliferative activities” (2007).

Key:
Mycobacterium kansasii [1] = assay: Antimicrobial activity against Mycobacterium kansasii My 6509/96 after 21 days; assay type: functional; conditions: 504 h
How it was run: (§1)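 Run in Šula semisynthetic liquid medium containing bovine serum. Compounds added as DMSO solutions at final concentrations of […]. Each strain was also inoculated onto Löwenstein–Jensen medium to control inoculum sterility and growth.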

Trichophyton benhamiae [2] = assay: Antifungal activity against Trichophyton mentagrophytes 445 after 120 hrs; assay type: functional, Arthroderma benhamiae
How it was run: (§2)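 Same modified M27-A microdilution with the mold inoculum of 0.5–5×10⁴ CFU/mL. Medium was RPMI 1640 with L-glutamine, no bicarbonate, and 0.165 M MOPS at pH 7.0. Twofold dilutions from 250 to 0.49. Incubated at 35 °C in a humid atmosphere.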

Trichophyton benhamiae [3] = assay: Antifungal activity against Trichophyton mentagrophytes 445 after 72 hrs; assay type: functional, Arthroderma benhamiae; how it was run: as §2
Aspergillus fumigatus [4] = assay: Antifungal activity against Aspergillus fumigatus 231 after 24 hrs; assay type: functional
How it was run: (§3)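 Modified NCCLS M27-A broth microdilution with clinical isolates subcultured on Sabouraud dextrose agar. Suspensions diluted 1:50 in RPMI 1640 to give a final inoculum of 0.5–2.5×10³ CFU/mL for yeasts or 0.5–5×10⁴ CFU/mL for molds. The RPMI had L-glutamine, no bicarbonate, and 0.165 M MOPS to pH 7.0. Twofold dilutions from 250 to 0.49. Plates held at 35 °C, humid, without agitation. MIC is the lowest concentration giving ≥80% inhibition versus drug-free control, read at 24 and 48 h.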

Lichtheimia corymbifera [5] = assay: Antifungal activity against Absidia corymbifera 272 after 24 hrs; assay type: functional; how it was run: as §3
[6] = tested on: Mycolicibacterium smegmatis; assay: Antimicrobial activity against Mycobacterium smegmatis SG 987 after 24 hrs by micro-broth dilution method; assay type: functional
How it was run: (§4)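 Microbroth dilution per NCCLS guidelines. Bacteria grown overnight at 37 °C in Mueller–Hinton broth. Compound solution serially diluted twofold in MHB, then wells inoculated to a final 5×10⁵ CFU/mL. Incubated 24 h at 37 °C. MIC (µg/mL) read on an automatic plate reader as the lowest dilution allowing no visible growth.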

Mycolicibacterium aurum = assay: Antimicrobial activity against Mycobacterium aurum SB 66 after 24 hrs by micro-broth dilution method; assay type: functional; how it was run: as §4
Pichia kudriavzevii [7] = assay: Antifungal activity against Candida krusei E28 after 24 hrs; assay type: functional; how it was run: as §3
Nakaseomyces glabratus [8] = assay: Antifungal activity against Candida glabrata 20/I after 48 hrs; assay type: functional; how it was run: as §3
Mycolicibacterium vaccae = assay: Antimicrobial activity against Mycobacterium vaccae 10670 after 24 hrs by micro-broth dilution method; assay type: functional; how it was run: as §4
Lichtheimia corymbifera [9] = assay: Antifungal activity against Absidia corymbifera 272 after 48 hrs; assay type: functional; how it was run: as §3
Mycobacterium kansasii [10] = assay: Antimicrobial activity against Mycobacterium kansasii My 235/80 after 14 days; assay type: functional; conditions: 336 h; how it was run: as §1
[11] = tested on: Mycolicibacterium fortuitum; assay: Antimicrobial activity against Mycobacterium fortuitum Borstel after 24 hrs by microbroth dilution method; assay type: functional; how it was run: as §4
Candida tropicalis [12] = assay: Antifungal activity against Candida tropicalis 156 after 24 hrs; assay type: functional; how it was run: as §3
Trichosporon beigelii [13] = assay: Antifungal activity against Trichosporon beigelii 1188 after 48 hrs; assay type: functional; how it was run: as §3
Nakaseomyces glabratus [14] = assay: Antifungal activity against Candida glabrata 20/I after 24 hrs; assay type: functional; how it was run: as §3
Pichia kudriavzevii [15] = assay: Antifungal activity against Candida krusei E28 after 48 hrs; assay type: functional; how it was run: as §3
Mycobacterium kansasii [16] = assay: Antimicrobial activity against Mycobacterium kansasii My 6509/96 after 14 days; assay type: functional; conditions: 336 h; how it was run: as §1
Mycobacterium kansasii [17] = assay: Antimicrobial activity against Mycobacterium kansasii My 235/80 after 21 days; assay type: functional; conditions: 504 h; how it was run: as §1
Mycobacterium kansasii [18] = assay: Antimicrobial activity against Mycobacterium kansasii My 6509/96 after 7 days; assay type: functional; conditions: 168 h; how it was run: as §1
Mycobacterium avium [19] = assay: Antimicrobial activity against Mycobacterium avium My 330/88 after 21 days; assay type: functional; conditions: 504 h
Micrococcus luteus = assay: Antibacterial activity against Micrococcus luteus ATCC 10240 after 24 hrs by microbroth dilution method; assay type: functional; conditions: ATCC 10240, 24 h; how it was run: as §4
Candida albicans [20] = assay: Antifungal activity against Candida albicans ATCC 44859 after 48 hrs; assay type: functional; conditions: ATCC 44859, 48 h; how it was run: as §3
HeLa = assay: Cytotoxicity against human HeLa cells after 72 hrs; assay type: functional; conditions: for CC50: Homo sapiens, HeLa, 72 h
How it was run: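 About 10,000 cells per well in RPMI 1640 were preincubated 48 h without compound. The 10 test concentrations were then applied onto the monolayers and incubated 72 h at 37 °C in humidified 5% CO₂. Monolayers fixed with glutaraldehyde, stained with 0.05% methylene blue, and eluted with 0.33 N HCl; optical density measured at 630 nm.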

Staphylococcus aureus [21] = assay: Antibacterial activity against methicillin-resistant Staphylococcus aureus 994/93 after 24 hrs by micro-broth dilution method; assay type: functional
How it was run: (§5)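 Broth microdilution per NCCLS in Mueller–Hinton broth. Overnight cultures grown at 37 °C. Compound serially diluted twofold, then wells inoculated to a final 5×10⁵ CFU/mL. Plates held at 37 °C for 24 h. MIC (µg/mL) read on an automatic plate reader as the lowest dilution with no visible growth.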

Candida albicans [22] = assay: Antifungal activity against Candida albicans ATCC 44859 after 24 hrs; assay type: functional; conditions: ATCC 44859, 24 h; how it was run: as §3
Aspergillus fumigatus [23] = assay: Antifungal activity against Aspergillus fumigatus 231 after 48 hrs; assay type: functional; how it was run: as §3
L929 = assay: Antiproliferative activity against mouse L929 cells after 72 hrs; assay type: functional; conditions: L929, 72 h
How it was run: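 About 10,000 adherent cells per well in RPMI 1640 with 10% heat-inactivated FBS and penicillin/streptomycin, without HEPES. Exposed to 10 concentrations for 72 h at 37 °C in humidified 5% CO₂. Monolayers fixed with glutaraldehyde, stained 15 min with 0.05% methylene blue, and eluted with 0.33 N HCl; OD read at 630 nm. GI50 derived from dose–response curves relative to control.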

Staphylococcus aureus [24] = assay: Antibacterial activity against Staphylococcus aureus SG 511 after 24 hrs by micro-broth dilution method; assay type: functional; conditions: SG 511, 24 h; how it was run: as §4
Enterococcus faecalis = assay: Antibacterial activity against Enterococcus faecalis 1528 after 24 hrs by micro-broth dilution method; assay type: functional; how it was run: as §4
[25] = tested on: Mycobacterium tuberculosis; assay: Antimicrobial activity against Mycobacterium tuberculosis My 331/88 after 14 days; assay type: functional; conditions: 336 h
Mycobacterium avium [26] = assay: Antimicrobial activity against Mycobacterium avium My 330/88 after 14 days; assay type: functional; conditions: 336 h
Candida tropicalis [27] = assay: Antifungal activity against Candida tropicalis 156 after 48 hrs; assay type: functional; how it was run: as §3
K562 = assay: Antiproliferative activity against human K562 cells after 72 hrs; assay type: functional; conditions: K562, 72 h
How it was run: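 About 10,000 suspension cells per well in RPMI 1640 with 10% heat-inactivated FBS and penicillin/streptomycin, without HEPES. Exposed to 10 concentrations for 72 h at 37 °C in humidified 5% CO₂. Wells diluted 1:50 in CASYTON and counted electronically, each result the mean of three successive counts. GI50 is where the concentration–response curve crosses 50% of control cell count.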

Trichosporon beigelii [28] = assay: Antifungal activity against Trichosporon beigelii 1188 after 24 hrs; assay type: functional; how it was run: as §3
Mycobacterium kansasii [29] = assay: Antimicrobial activity against Mycobacterium kansasii My 235/80 after 7 days; assay type: functional; conditions: 168 h; how it was run: as §1
[30] = tested on: Mycobacterium tuberculosis; assay: Antimicrobial activity against Mycobacterium tuberculosis My 331/88 after 21 days; assay type: functional; conditions: 504 h
Staphylococcus aureus [31] = assay: Antibacterial activity against methicillin-resistant Staphylococcus aureus 134/94 after 24 hrs by microbroth dilution method; assay type: functional; how it was run: as §5

| Compound | MIC (Mycobacterium kansasii [1]) [µM] | MIC (Trichophyton benhamiae [2]) [µM] | MIC (Trichophyton benhamiae [3]) [µM] | MIC (Aspergillus fumigatus [4]) [µM] | MIC (Lichtheimia corymbifera [5]) [µM] | MIC [6] [µg/mL] | MIC (Mycolicibacterium aurum) [µg/mL] | MIC (Pichia kudriavzevii [7]) [µM] | MIC (Nakaseomyces glabratus [8]) [µM] | MIC (Mycolicibacterium vaccae) [µg/mL] | MIC (Lichtheimia corymbifera [9]) [µM] | MIC (Mycobacterium kansasii [10]) [µM] | MIC [11] [µg/mL] | MIC (Candida tropicalis [12]) [µM] | MIC (Trichosporon beigelii [13]) [µM] | MIC (Nakaseomyces glabratus [14]) [µM] | MIC (Pichia kudriavzevii [15]) [µM] | MIC (Mycobacterium kansasii [16]) [µM] | MIC (Mycobacterium kansasii [17]) [µM] | MIC (Mycobacterium kansasii [18]) [µM] | further results |
| --- | --- | --- | --- | --- | --- | --- | --- | --- | --- | --- | --- | --- | --- | --- | --- | --- | --- | --- | --- | --- | --- |
| C[C@]12CC[C@@H]3c4ccc(OCCCCCCC[n+]5ccc(SCc6ccccc6)cc5)cc4CC[C@H]3[C@@H]1CCC2=O.[Br-] | 16 | 7.8 | 7.8 | 15.6 | 31 | 1.56 | 3.12 | 7.8 | 15.6 | 1.56 | 31 | 8 | 6.25 | 15.6 | 7.8 | 15.6 | 7.8 | 8 | 8 | 8 | MIC (Mycobacterium avium [19]): 2 µM; MIC (Micrococcus luteus): 0.4 µg/mL; MIC (Candida albicans [20]): 3.9 µM; CC10 (HeLa): 1.2 µg/mL; CC50 (HeLa): 3.1 µg/mL; MIC (Staphylococcus aureus [21]): 3.12 µg/mL; MIC (Candida albicans [22]): 3.9 µM; MIC (Aspergillus fumigatus [23]): 31 µM; GI50 (L929): 4 µg/mL; MIC (Staphylococcus aureus [24]): 3.12 µg/mL; MIC (Enterococcus faecalis): 6.25 µg/mL; MIC [25]: 4 µM; MIC (Mycobacterium avium [26]): 2 µM; MIC (Candida tropicalis [27]): 15.6 µM; GI50 (K562): 2.3 µg/mL; MIC (Trichosporon beigelii [28]): 3.9 µM; MIC (Mycobacterium kansasii [29]): 8 µM; MIC [30]: 8 µM; MIC (Staphylococcus aureus [31]): 3.12 µg/mL |
| C[C@]12CC[C@@H]3c4ccc(OCCCCCCC[n+]5ccccc5)cc4CC[C@H]3[C@@H]1CCC2=O.[Br-] | 32 | 62.5 | 31.3 | 3.9 | > 250 | 3.12 | 6.25 | 15.6 | 15.6 | 3.12 | > 250 | 32 | 6.25 | 15.6 | 7.8 | 7.8 | 31.3 | 32 | 32 | 16 | MIC (Mycobacterium avium [19]): 32 µM; MIC (Micrococcus luteus): 0.8 µg/mL; MIC (Candida albicans [20]): 3.9 µM; CC10 (HeLa): 5.1 µg/mL; CC50 (HeLa): 17.5 µg/mL; MIC (Staphylococcus aureus [21]): 6.25 µg/mL; MIC (Candida albicans [22]): 3.9 µM; MIC (Aspergillus fumigatus [23]): 62.5 µM; GI50 (L929): 16.7 µg/mL; MIC (Staphylococcus aureus [24]): 3.12 µg/mL; MIC (Enterococcus faecalis): 12.5 µg/mL; MIC [25]: 16 µM; MIC (Mycobacterium avium [26]): 32 µM; MIC (Candida tropicalis [27]): 15.6 µM; GI50 (K562): 5.3 µg/mL; MIC (Trichosporon beigelii [28]): 3.9 µM; MIC (Mycobacterium kansasii [29]): 16 µM; MIC [30]: 32 µM; MIC (Staphylococcus aureus [31]): 25 µg/mL |
